For test [1], the system named is HepG2. Put plainly: Antiproliferative activity against human HepG2 cells after 48 hrs by MTT assay. In kind it is functional, cell-based. As to conditions: HepG2, 48 h. Summed up:
(§1)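 Cells seeded at 2000/well, cultured 24 h, then exposed to compounds 48 h. MTT (10 mg/mL stock, 10 µL/well) added for 2.5 h at 37 °C; supernatant removed, DMSO added 15–20 min, absorbance read at 570 nm. IC50 reported as mean of three independent experiments.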
Background: Tetrazolium assays rely on reduction of a dye to a coloured formazan, in cell work by metabolically active cells.

Test [2] deals with NCI-H460. Description: Antiproliferative activity against human NCI-H460 cells after 48 hrs by MTT assay. In kind it is functional, cell-based. The settings on record: NCI-H460, 48 h. A digest of the protocol: as §1
Test [3] has as its system HeLa. Description: Antiproliferative activity against human HeLa cells after 48 hrs by MTT assay. In kind it is functional, cell-based. Summed up: as §1
The subject of test [4] is PC-3. Put plainly: Antiproliferative activity against human PC3 cells after 48 hrs by MTT assay. In kind it is functional, cell-based. As to conditions: PC-3, 48 h. Summed up:
as §1

The test system of test [5] is NCI-H460. Description: Induction of apoptosis in human NCI-H460 cells at 2.5 uM after 48 hrs using annexin V-FITC and propidium iodine staining by flow cytometric analysis (reference value: 3.82%). Type of test: functional.
Test [6] has as its system NCI-H460. Put plainly: Induction of apoptosis in human NCI-H460 cells at 10 uM after 48 hrs using annexin V-FITC and propidium iodine staining by flow cytometric analysis (reference value: 3.82%). Type of test: functional. A general note: In flow cytometry, cells or beads pass a laser one at a time.

Drawing on ChEMBL document CHEMBL1821581, “Synthesis, antiproliferative activities and in vitro biological evaluation of novel benzofuransulfonamide derivatives” (Bioorg Med Chem Lett, 2011), this text covers IC50 and Activity for six compounds.

One may read the IC50 as the concentration that inhibits the measured activity by half. Low values mean greater potency, high ones weaker potency. Turning to `Cc1c(C(=O)c2ccccc2)oc2ccc(NC(=O)c3ccc(F)cc3)cc12`, the IC50 in test [1] was found to be 31.2 µM; in test [2], 15.6 µM; in test [3] it was 18.8 µM; in test [4] it was 13.5 µM.

On to `Cc1c(C(=O)c2ccccc2)oc2ccc(NS(=O)(=O)c3ccc(F)cc3)cc12`, for which the IC50 in test [1] is 24.1 µM; in test [2], 34.8 µM; in test [3], 10.6 µM; in test [4], 38.2 µM.

As to `CC(=O)Nc1ccc2oc(C(=O)c3ccccc3)c(C)c2c1`, the IC50 in test [1], in test [2], in test [3] and in test [4] was greater than 40 µM in each case.

`CCOC(=O)c1oc2ccc(NS(=O)(=O)c3ccc(F)cc3)cc2c1C`: the half-maximal inhibitory concentration (IC50) is 5.68 µM in test [1], 8.89 µM in test [2], 12.2 µM in test [3] and 15.9 µM in test [4].

Regarding `Cc1c(C(=O)c2ccccc2)oc2ccc(S(=O)(=O)Nc3ccc(F)cc3)cc12`, the IC50 in test [1] was 32.2 µM; in test [2] it was 22.6 µM; in test [3], 15.4 µM; in test [4], 22.1 µM.

With `CCOC(=O)c1oc2ccc(S(=O)(=O)Nc3ccc(F)cc3)cc2c1C`, the IC50 in test [1] was found to be 7.53 µM; in test [2], 4.13 µM; in test [3], 9.37 µM; in test [4], 8.56 µM. For the same compound, the Activity in test [5] worked out at 33.88%; in test [6] it was 41.09%.
